Test results published in ChEMBL document CHEMBL1124158, “Importance of the N-terminal domain of the type II angiotensin antagonist sarmesin for receptor blockade” (J Med Chem, 1988).

Tests used:
[1] = species: Rattus norvegicus; assay: Agonistic activity determined by matching the response with an equivalent response to ANG II (human)-evaluated in rat uterus bioassay; type: functional
Method in brief: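 Uterine horns (defatted) from diethylstilbestrol-primed virgin Sprague-Dawley rats (150-250 g), halved, held under 1 g tension in a 3-mL bath: 150 mM NaCl, 5.6 mM KCl, 0.18 mM NaHCO₃, 1.4 mM glucose, pH 7.0, oxygen-gassed. Isotonic contractions recorded. Agonist activity expressed relative to an equivalent contraction produced by human ANG II.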

[2] = species: Rattus norvegicus; assay: Negative logarithm of the concentration of compound required to reduce the response of EC50 dose of ANG II to the response to half the EC50 dose; type: functional, organism-based; settings: read-out: pA2 (converted)
Method in brief: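 Rat isolated uterus: defatted horns from diethylstilbestrol-primed virgin Sprague-Dawley rats (150-250 g), halved, 1 g tension, 3-mL bath of 150 mM NaCl, 5.6 mM KCl, 0.18 mM NaHCO₃, 1.4 mM glucose, pH 7.0, oxygenated. Isotonic contractions to human ANG II. pA2 = −log antagonist concentration lowering the EC50-dose response to that of half the EC50 dose.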

Structure (SMILES): CC[C@H](C)[C@H](NC(=O)[C@@H]1CCCN1C(=O)[C@H](Cc1c[nH]cn1)NC(=O)[C@@H](NC(=O)[C@H](Cc1ccc(O)cc1)NC(=O)[C@@H](NC(=O)[C@H](CCCN=C(N)N)NC(=O)CNC)C(C)C)[C@@H](C)CC)C(=O)O
- Activity [1]: <0.01%
- Kb [2]: 7.94 nM
